The logD is the decadic logarithm of the distribution of all forms, ionised or not, between an organic phase and buffer at a given pH. Read a high logD as higher lipophilicity.

We go through 28 compounds from ChEMBL document CHEMBL3769320, “Cell Penetrant Inhibitors of the KDM4 and KDM5 Families of Histone Lysine Demethylases. 2. Pyrido[3,4-d]pyrimidin-4(3H)-one Derivatives” (J Med Chem, 2016).

The structures appear in SMILES notation.

For series [1], the target named is T1, Lysine-specific demethylase 4E (Homo sapiens, UniProt B2RXH2).
T1 sequence (B2RXH2 whole entry): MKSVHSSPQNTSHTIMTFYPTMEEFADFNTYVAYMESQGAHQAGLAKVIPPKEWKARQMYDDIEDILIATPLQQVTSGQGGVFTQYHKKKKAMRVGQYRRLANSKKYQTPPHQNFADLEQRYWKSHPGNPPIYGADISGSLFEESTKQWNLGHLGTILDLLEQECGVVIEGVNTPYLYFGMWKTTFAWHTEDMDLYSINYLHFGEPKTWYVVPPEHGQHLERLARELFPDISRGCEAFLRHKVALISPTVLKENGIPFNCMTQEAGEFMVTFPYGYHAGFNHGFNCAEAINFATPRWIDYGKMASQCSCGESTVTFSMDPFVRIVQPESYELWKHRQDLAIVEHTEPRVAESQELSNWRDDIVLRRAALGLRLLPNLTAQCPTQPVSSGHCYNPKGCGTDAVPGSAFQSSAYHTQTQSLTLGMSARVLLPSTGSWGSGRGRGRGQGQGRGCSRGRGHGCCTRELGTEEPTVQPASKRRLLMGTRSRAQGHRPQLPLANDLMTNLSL
Nature of the series: Inhibition of KDM4E (unknown origin) by RFMS assay.

In series [2] the target is T2, Lysine-specific demethylase 4C (Homo sapiens, UniProt Q9H3R0).
T2 sequence (Q9H3R0 whole entry): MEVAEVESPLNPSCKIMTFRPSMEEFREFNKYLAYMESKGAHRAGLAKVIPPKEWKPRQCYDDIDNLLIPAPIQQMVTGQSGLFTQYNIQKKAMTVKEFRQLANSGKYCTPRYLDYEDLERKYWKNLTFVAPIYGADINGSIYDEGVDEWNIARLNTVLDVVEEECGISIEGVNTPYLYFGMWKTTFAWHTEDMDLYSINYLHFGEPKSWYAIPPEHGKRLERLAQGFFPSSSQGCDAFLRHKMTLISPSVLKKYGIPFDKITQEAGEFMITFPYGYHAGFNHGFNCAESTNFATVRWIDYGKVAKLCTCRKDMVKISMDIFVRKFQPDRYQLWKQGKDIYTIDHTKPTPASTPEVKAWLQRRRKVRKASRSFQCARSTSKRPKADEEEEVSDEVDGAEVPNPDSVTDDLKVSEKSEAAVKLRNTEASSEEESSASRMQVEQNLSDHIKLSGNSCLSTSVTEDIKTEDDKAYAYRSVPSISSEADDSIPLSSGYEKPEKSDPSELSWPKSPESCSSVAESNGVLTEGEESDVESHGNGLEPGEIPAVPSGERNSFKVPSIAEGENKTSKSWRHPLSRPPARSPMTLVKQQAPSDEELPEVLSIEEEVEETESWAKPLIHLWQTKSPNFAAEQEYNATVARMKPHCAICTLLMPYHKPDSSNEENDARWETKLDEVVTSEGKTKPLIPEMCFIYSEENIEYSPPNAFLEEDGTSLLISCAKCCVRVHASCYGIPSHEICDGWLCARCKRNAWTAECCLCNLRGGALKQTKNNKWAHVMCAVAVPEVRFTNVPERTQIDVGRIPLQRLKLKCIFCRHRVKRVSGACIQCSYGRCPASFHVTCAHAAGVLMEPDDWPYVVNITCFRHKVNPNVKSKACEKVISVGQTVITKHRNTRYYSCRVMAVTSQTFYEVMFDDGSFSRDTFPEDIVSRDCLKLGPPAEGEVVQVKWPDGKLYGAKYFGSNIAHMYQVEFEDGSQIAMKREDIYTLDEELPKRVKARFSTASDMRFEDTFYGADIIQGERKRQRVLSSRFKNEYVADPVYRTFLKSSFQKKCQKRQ
Kind of series: Inhibition of N-terminal his-tagged human KDM4C expressed in Escherichia coli BL21(DE3) using trimethylated peptide substrate by RFMS assay.

Series [3] concerns the target T3, Lysine-specific demethylase 4A (Homo sapiens, UniProt O75164).
T3 sequence (O75164 whole entry): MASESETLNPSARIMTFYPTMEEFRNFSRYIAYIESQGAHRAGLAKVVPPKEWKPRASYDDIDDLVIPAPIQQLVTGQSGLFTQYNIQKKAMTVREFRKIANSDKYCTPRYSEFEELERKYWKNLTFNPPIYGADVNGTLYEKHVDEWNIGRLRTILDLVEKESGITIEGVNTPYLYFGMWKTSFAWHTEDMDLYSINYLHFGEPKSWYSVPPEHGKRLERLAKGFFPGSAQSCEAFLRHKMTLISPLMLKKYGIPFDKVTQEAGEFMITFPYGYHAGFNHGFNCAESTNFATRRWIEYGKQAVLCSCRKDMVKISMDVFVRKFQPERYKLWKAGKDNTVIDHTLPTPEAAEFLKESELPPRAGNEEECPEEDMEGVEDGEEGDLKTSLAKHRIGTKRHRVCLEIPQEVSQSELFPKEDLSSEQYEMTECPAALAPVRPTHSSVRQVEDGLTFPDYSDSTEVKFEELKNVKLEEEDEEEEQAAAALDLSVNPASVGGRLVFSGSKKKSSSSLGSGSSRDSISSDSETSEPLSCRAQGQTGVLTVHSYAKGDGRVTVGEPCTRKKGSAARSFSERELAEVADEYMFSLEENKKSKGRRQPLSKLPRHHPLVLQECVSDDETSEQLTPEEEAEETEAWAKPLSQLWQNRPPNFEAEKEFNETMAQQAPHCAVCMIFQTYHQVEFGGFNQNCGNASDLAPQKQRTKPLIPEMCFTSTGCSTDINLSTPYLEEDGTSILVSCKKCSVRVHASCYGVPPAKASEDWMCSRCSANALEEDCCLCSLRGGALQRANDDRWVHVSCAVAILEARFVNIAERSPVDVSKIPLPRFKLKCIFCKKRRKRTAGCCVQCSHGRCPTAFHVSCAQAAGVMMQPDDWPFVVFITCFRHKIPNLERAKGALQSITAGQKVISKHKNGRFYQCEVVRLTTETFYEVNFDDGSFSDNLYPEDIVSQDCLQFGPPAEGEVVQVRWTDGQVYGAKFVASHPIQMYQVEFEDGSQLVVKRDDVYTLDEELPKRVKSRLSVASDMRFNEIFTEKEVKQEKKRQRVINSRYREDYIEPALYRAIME
Kind of series: Inhibition of KDM4A (unknown origin) by RFMS assay.

Series [4] has as its target T4, Lysine-specific demethylase 4D (Homo sapiens, UniProt Q6B0I6).
T4 sequence (Q6B0I6 whole entry): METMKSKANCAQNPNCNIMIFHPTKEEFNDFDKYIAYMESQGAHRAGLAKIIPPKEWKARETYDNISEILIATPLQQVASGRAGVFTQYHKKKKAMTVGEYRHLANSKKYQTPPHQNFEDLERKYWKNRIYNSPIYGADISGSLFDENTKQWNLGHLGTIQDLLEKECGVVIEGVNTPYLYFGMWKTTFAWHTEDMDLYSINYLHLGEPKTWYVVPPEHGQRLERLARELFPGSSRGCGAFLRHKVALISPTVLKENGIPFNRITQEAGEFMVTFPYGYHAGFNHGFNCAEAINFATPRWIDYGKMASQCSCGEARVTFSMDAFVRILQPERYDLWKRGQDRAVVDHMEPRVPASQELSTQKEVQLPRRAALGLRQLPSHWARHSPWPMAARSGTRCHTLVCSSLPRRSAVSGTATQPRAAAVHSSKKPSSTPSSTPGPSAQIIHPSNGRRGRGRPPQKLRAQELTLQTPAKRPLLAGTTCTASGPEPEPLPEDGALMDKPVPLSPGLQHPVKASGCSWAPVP
Nature of the series: Inhibition of KDM4D (unknown origin) by RFMS assay.

The target of series [5] is T5, Lysine-specific demethylase 5C (Homo sapiens, UniProt P41229). Nature of the series: Inhibition of KDM5C catalytic domain (1 -764 aa) (unknown origin) expressed in Sf9 cells using H3K4Me3 peptide as substrate by RFMS assay.
Series [6] deals with T5, Lysine-specific demethylase 5C. Kind of series: Inhibition of human KDM5C transfected in U2OS cells assessed as inhibition of […] demethylation for 24 hrs. Format: cell-based. As to conditions: read-out: pIC50 (converted). An outline of the steps: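 High-content cell imaging assay in U2OS cells overexpressing KDM5C, the same cell type as the KDM4C cellular mechanistic assay. Cellular potency reported as pIC50.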

A short description of the next series: physchem. As to conditions: buffer, pH 7.4.
The target in series [7] is T2, Lysine-specific demethylase 4C. Nature of the series: Inhibition of N-terminal HALO-tagged full-length human KDM4C transfected in U2OS cells assessed as inhibition of H3K9Me3 demethylation for 24 hrs.
The target is the same in series [8]. Kind of series: Inhibition of N-terminal his-tagged full-length human KDM4C transfected in U2OS cells assessed as inhibition of H3K9Me3 demethylation for 24 hrs. Format: cell-based.
The target in series [9] is Lysine-specific demethylase 6B (Homo sapiens, UniProt O15054). Nature of the series: Inhibition of KDM6B (unknown origin) by RFMS assay.
A further series has as its target Prolyl hydroxylase EGLN3 (Homo sapiens, UniProt Q9H6Z9). Nature of the series: Inhibition of full-length EGLN3 (unknown origin) expressed in Escherichia coli BL21(DE3) cells by HTRF assay.

T5 sequence (P41229 whole entry, the tested form may be a part): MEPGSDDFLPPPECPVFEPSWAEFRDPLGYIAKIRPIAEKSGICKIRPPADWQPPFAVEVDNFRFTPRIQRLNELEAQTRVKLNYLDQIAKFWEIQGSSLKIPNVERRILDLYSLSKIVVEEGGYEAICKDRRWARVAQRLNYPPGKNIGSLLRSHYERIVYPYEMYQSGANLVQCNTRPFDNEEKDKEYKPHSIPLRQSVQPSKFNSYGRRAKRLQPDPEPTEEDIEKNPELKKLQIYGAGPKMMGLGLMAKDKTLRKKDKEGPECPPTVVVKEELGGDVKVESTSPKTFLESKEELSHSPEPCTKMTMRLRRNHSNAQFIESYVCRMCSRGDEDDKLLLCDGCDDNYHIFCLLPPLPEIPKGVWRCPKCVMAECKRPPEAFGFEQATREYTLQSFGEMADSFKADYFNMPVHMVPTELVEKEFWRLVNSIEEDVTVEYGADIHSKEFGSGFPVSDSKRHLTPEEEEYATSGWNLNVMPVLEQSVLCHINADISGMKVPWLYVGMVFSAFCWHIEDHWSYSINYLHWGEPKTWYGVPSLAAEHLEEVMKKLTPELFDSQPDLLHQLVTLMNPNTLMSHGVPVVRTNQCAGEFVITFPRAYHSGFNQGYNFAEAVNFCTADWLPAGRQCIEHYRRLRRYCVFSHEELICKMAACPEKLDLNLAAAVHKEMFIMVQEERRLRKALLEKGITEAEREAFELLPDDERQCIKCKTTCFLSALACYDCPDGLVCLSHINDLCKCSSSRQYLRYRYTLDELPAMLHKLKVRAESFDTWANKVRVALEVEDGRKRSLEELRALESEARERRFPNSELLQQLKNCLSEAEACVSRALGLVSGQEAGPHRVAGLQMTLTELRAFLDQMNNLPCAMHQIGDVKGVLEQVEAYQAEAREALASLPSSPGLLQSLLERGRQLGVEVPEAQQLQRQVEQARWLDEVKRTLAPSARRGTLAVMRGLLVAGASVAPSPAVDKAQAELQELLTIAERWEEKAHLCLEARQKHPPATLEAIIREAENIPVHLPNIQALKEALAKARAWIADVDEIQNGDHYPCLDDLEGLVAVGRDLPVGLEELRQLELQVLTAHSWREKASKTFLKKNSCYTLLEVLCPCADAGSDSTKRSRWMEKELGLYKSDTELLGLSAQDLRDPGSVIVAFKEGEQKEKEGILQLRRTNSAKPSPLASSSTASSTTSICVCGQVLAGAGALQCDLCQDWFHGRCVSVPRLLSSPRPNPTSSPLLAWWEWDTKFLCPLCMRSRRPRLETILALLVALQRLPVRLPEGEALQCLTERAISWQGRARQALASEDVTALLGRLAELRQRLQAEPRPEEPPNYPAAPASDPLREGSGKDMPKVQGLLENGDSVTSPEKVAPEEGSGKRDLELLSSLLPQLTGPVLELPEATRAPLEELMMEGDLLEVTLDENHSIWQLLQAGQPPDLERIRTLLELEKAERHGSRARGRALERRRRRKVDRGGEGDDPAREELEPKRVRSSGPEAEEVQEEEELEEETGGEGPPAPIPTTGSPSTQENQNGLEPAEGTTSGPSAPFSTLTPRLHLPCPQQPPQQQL
Chain of Prolyl hydroxylase EGLN3 (Q9H6Z9 whole entry): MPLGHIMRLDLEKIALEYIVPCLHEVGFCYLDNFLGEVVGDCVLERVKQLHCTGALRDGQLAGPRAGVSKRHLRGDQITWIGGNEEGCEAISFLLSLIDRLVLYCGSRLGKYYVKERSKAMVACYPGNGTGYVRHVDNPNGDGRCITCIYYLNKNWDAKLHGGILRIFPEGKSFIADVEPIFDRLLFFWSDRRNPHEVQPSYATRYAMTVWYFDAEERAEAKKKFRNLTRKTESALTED
Chain of Lysine-specific demethylase 6B (O15054 whole entry): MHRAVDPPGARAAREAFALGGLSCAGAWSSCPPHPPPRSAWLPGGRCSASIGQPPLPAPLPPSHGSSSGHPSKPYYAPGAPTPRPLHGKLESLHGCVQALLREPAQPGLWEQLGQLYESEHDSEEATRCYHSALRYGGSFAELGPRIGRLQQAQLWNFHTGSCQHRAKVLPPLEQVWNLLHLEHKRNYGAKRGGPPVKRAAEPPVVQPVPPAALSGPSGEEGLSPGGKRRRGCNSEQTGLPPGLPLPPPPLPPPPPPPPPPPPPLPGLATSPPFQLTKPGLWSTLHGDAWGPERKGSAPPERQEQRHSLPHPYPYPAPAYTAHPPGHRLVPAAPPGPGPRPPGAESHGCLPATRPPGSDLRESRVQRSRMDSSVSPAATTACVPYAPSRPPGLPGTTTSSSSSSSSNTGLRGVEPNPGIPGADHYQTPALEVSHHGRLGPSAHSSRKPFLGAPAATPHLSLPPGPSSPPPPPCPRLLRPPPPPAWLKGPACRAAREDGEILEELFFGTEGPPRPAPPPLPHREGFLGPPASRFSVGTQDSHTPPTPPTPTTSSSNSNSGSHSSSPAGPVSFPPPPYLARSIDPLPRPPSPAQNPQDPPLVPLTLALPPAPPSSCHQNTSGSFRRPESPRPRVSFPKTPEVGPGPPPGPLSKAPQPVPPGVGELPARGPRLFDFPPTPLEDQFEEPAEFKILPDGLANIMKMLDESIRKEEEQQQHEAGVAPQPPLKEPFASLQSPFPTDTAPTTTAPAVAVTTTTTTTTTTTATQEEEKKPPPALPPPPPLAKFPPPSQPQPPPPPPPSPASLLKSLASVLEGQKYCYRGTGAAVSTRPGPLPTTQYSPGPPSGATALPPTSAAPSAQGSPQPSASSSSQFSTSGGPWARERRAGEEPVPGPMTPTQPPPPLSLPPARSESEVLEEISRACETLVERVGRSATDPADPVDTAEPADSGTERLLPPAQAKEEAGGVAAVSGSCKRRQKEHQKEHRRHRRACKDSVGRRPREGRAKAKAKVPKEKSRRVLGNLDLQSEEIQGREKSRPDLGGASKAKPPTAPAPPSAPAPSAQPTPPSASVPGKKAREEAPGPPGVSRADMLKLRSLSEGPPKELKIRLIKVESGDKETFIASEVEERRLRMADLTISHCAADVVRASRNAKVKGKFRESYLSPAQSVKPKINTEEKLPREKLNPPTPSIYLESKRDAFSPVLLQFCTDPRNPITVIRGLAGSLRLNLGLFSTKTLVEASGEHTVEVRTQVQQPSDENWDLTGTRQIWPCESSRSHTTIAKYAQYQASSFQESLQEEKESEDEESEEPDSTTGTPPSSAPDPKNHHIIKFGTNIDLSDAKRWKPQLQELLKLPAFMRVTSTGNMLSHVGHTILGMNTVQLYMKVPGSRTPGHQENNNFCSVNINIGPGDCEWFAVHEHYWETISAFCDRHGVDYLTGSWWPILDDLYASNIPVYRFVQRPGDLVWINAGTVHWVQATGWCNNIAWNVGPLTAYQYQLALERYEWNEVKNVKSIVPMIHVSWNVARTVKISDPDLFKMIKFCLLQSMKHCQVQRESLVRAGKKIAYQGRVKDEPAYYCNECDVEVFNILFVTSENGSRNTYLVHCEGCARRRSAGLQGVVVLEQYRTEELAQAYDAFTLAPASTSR

As to `Nc1cnccc1C(=O)O`, the IC50 in [1] was 1.26 µM.
For the compound `O=c1[nH]c(-c2ccccc2)nc2cnccc12`, in series [2], the IC50 was 20 µM.
Consider `CC(C)c1ccc(Oc2nc3cnccc3c(=O)[nH]2)cn1`, for which the IC50 in series [3] was 1.58 µM; in series [2], 1 µM; in [4], 0.631 µM; in [1], 0.398 µM; in series [5] it was 0.126 µM; in series [6], 50.1 µM. In addition, the IC50 in series [7] came out at 2 µM. For the same compound, the logD in the series “physchem” is 1.5.
`O=c1[nH]ncc2cnccc12` had an IC50 in series [2] greater than 100 µM.
For `O=c1[nH]c(Oc2cnn(-c3ccccc3)c2)nc2cnccc12`, the IC50 was 0.398 µM in series [2] and 3.98 µM in series [8]. In “physchem”, this compound registered a logD of 1.9.
On to `O=c1[nH]ccc2cnccc12`, for which, in series [2], the IC50 was greater than 100 µM.
On to `Cn1cc(Oc2nc3cnccc3c(=O)[nH]2)cn1`, for which the figures for the IC50 in series [2] and in [8] were 0.398 µM and 7.94 µM, respectively. The same compound had a logD in “physchem” of -0.3.
On the same counts, the results for `COc1cccc(Cn2cc(Oc3nc4cnccc4c(=O)[nH]3)cn2)c1` are 0.631 µM, 6.31 µM and 2.
In the same order, the values of `O=c1[nH]c(Oc2cnn(C3CCCCC3)c2)nc2cnccc12` are 0.398 µM, 3.98 µM and 2.2.
In the case of `O=c1[nH]c(-c2cncc(F)c2)nc2cnccc12`, the IC50 in [2] was 2 µM.
With `CC(C)n1cc(Oc2nc3cnccc3c(=O)[nH]2)cn1`, the IC50 in [2] was 0.501 µM; in series [8] it was 5.01 µM. The logD in the series “physchem” amounted to 0.7.
In the same order, the values of `O=c1[nH]c(Oc2cnn(C3CCCCCC3)c2)nc2cnccc12` are 0.501 µM, 2.51 µM and 2.9.
For the compound `O=c1ncn(Cc2ccccc2)c2cnccc12`, the IC50 in series [2] was 25.1 µM.
On to `O=c1[nH]c(OCc2ccccc2)nc2cnccc12`, for which the IC50 in [2] is 2 µM; in series [8], greater than 100 µM. The same compound showed a logD in “physchem” of 2.8.
On to `O=c1[nH]c(Oc2cnn(Cc3cccnc3)c2)nc2cnccc12`, for which the results for the IC50 in series [2] and in series [8] were 0.631 µM and 12.6 µM, respectively. Further, the logD in the series “physchem” was determined as 0.3.
Turning to `O=c1[nH]c(Oc2ccc(Cl)cc2)nc2cnccc12`, the IC50 in series [2] is 0.501 µM; in [8], 10 µM.
On to `Cc1nn(C)cc1Oc1nc2cnccc2c(=O)[nH]1`, for which the results for the IC50 in series [2] and in [8] were 2.51 µM and greater than 100 µM, respectively. The compound also gave a logD in “physchem” of 0.
On the same counts, the results for `O=c1[nH]c(OC2CCCCC2)nc2cnccc12` are 3.16 µM, 25.1 µM and 3.7.
As for `O=c1[nH]c(-c2cccnc2)nc2cnccc12`, the IC50 in series [2] was 7.94 µM.
In series [2], `Cc1c(Oc2nc3cnccc3c(=O)[nH]2)cnn1C` gave an IC50 of 2 µM. In the series “physchem”, this compound showed a logD of -0.2.
With `O=c1[nH]c(OCC2CCCCC2)nc2cnccc12`, the IC50 in series [2] was 3.16 µM; in [8], greater than 100 µM. In “physchem”, this compound gave a logD of 4.5.
In the same order, the values of `O=c1[nH]c(Oc2cccc(O)c2)nc2cnccc12` are 0.2 µM, 10 µM and 0.3.
`O=c1[nH]c(Oc2cnn(Cc3ccccc3)c2)nc2ncccc12`: the IC50 (in [3]; in series [2]; in series [4]; in [1]; in series [9]; against Prolyl hydroxylase EGLN3) was greater than 100 µM in each case. In addition, the IC50 was greater than 100 µM in series [8], 31.6 µM in series [5] and greater than 100 µM in series [6].
In the case of `O=c1[nH]c(Oc2cn[nH]c2)nc2cnccc12`, the IC50 was 0.398 µM in series [2] and 7.94 µM in [8]. The compound also came in with a logD in “physchem” of -0.6.
`O=c1[nH]c(Oc2cccnc2)nc2cnccc12`: the IC50 in series [2] was 0.501 µM; in [8], 12.6 µM. In addition, the pH-dependent lipophilicity (logD) in the series “physchem” was -0.2.
In turn, `O=c1ncn(CCCc2ccccc2)c2cnccc12` gave an IC50 in series [2] of no less than 100 µM.
On to `O=c1[nH]c(Oc2ccccc2)nc2cnccc12`, for which the IC50 in series [2] is 0.631 µM; in series [8] it was 12.6 µM. Besides, the logD in “physchem” is 1.2.
For `O=c1[nH][nH]c2cnccc12`, the IC50 in [2] is greater than 100 µM.
